Measured values as given in ChEMBL document CHEMBL5705890, “Antitumor activity of an allosteric inhibitor of centromere-associated protein-E” (Proc Natl Acad Sci U S A, 2010).

What was measured:
HCT-15 = assay: Anticancer activity against human HCT-15 cells assessed as cell growth inhibition measured after 72 hrs by DAPI staining based analysis; assay type: functional
HT-29 [1] = assay: Antitumor activity against human HT-29 cells in xenograft model assessed as difference between median time to endpoint time of treated versus control group at 62.5 mg/kg; assay type: functional
[2] = Anticancer activity against human SCC-13 cells assessed as cell doubling measured for 72 hrs by DAPI staining based analysis; assay type: functional
C-33-A = assay: Anticancer activity against human C-33-A cells assessed as cell doubling measured for 72 hrs by DAPI staining based analysis; assay type: functional
SW 962 [3] = assay: Anticancer activity against human SW 962 cells assessed as cell growth inhibition measured after 72 hrs by DAPI staining based analysis; assay type: functional
HEC-1-A = assay: Anticancer activity against human HEC-1-A cells assessed as cell growth inhibition measured after 72 hrs by DAPI staining based analysis; assay type: functional
HT-29 [4] = assay: Antitumor activity against human HT-29 cells in xenograft model assessed as tumor growth delay at 125 mg/kg relative to control; assay type: functional
786-0 = assay: Anticancer activity against human 786-0 cells assessed as cell doubling measured for 72 hrs by DAPI staining based analysis; assay type: functional
A101D = assay: Anticancer activity against human A101D cells assessed as cell doubling measured for 72 hrs by DAPI staining based analysis; assay type: functional
SJRH30 = assay: Anticancer activity against human SJRH30 cells assessed as cell growth inhibition measured after 72 hrs by DAPI staining based analysis; assay type: functional
SNU-387 = assay: Anticancer activity against human SNU-387 cells assessed as cell doubling measured for 72 hrs by DAPI staining based analysis; assay type: functional
A673 = assay: Anticancer activity against human A673 cells assessed as cell growth inhibition measured after 72 hrs by DAPI staining based analysis; assay type: functional
Procedure, shortened: (§1)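 Cells were seeded and, after 24 h, DNA content was read as T0. Cells were then exposed to varying drug concentrations for a further 72 h (T72). Fixed cells were DAPI-stained and DNA content measured by automated imaging. T72 values were normalized to T0. GI50 is the concentration giving 50% growth inhibition between T0 and Ymax, obtained by curve fitting.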

BE(2)-C = assay: Anticancer activity against human BE2C cells assessed as cell growth inhibition measured after 72 hrs by DAPI staining based analysis; assay type: functional; procedure, shortened: as §1
NCI-H157 = assay: Anticancer activity against human NCI-H157 cells assessed as cell growth inhibition measured after 72 hrs by DAPI staining based analysis; assay type: functional
HCC70 = assay: Anticancer activity against human HCC70 cells assessed as cell growth inhibition measured after 72 hrs by DAPI staining based analysis; assay type: functional
SK-OV-3 = assay: Anticancer activity against human SK-OV-3 cells assessed as cell growth inhibition measured after 72 hrs by DAPI staining based analysis; assay type: functional
SF-268 = assay: Anticancer activity against human SF-268 cells assessed as cell doubling measured for 72 hrs by DAPI staining based analysis; assay type: functional
SW1783 = assay: Anticancer activity against human SW1783 cells assessed as cell growth inhibition measured after 72 hrs by DAPI staining based analysis; assay type: functional
T47D = assay: Anticancer activity against human T47D cells assessed as cell growth inhibition measured after 72 hrs by DAPI staining based analysis; assay type: functional
[5] = Toxicity in mouse xenografted with human COLO 205 cells at 500 mg/kg, ip administered three doses daily on 2 consecutive weeks; assay type: organism-based; settings: in vivo, 336 h, time 2 weeks
SCC-25 = assay: Anticancer activity against human SCC-25 cells assessed as cell growth inhibition measured after 72 hrs by DAPI staining based analysis; assay type: functional
Centromere protein E = Centromere protein E (Canis lupus familiaris, UniProt A0A8P0P634); assay: Binding affinity to wild-type dog CENP-E assessed as inhibition constant
WiDr = assay: Anticancer activity against human WiDr cells assessed as cell growth inhibition measured after 72 hrs by DAPI staining based analysis; assay type: functional
Malme-3M = assay: Anticancer activity against human Malme-3M cells assessed as cell growth inhibition measured after 72 hrs by DAPI staining based analysis; assay type: functional
SCC-15 = assay: Anticancer activity against human SCC-15 cells assessed as cell doubling measured for 72 hrs by DAPI staining based analysis; assay type: functional
MX1 = assay: Antitumor activity against human MX1 cells in xenograft model assessed as tumor growth delay at 62.5 mg/kg relative to control; assay type: functional
SW 962 [6] = assay: Anticancer activity against human SW 962 cells assessed as cell doubling measured for 72 hrs by DAPI staining based analysis; assay type: functional
OVCAR-5 [7] = assay: Anticancer activity against human OVCAR-5 cells assessed as cell growth inhibition measured after 72 hrs by DAPI staining based analysis; assay type: functional
NCI-H1299 = assay: Antitumor activity against human NCI-H1299 cells in xenograft model assessed as difference between median time to endpoint time of treated versus control group at 125 mg/kg; assay type: functional
SW48 = assay: Anticancer activity against human SW48 cells assessed as cell doubling measured for 72 hrs by DAPI staining based analysis; assay type: functional
[8] = Anticancer activity against human KPL-1 cells assessed as cell doubling measured for 72 hrs by DAPI staining based analysis; assay type: functional
SN12C = assay: Anticancer activity against human SN12C cells assessed as cell growth inhibition measured after 72 hrs by DAPI staining based analysis; assay type: functional
MOLT-16 = assay: Anticancer activity against human MOLT-16 cells assessed as cell doubling measured for 72 hrs by DAPI staining based analysis; assay type: functional
HEC-1B cell line = assay: Anticancer activity against human HEC-1B cells assessed as cell doubling measured for 72 hrs by DAPI staining based analysis; assay type: functional
MDA-MB-453 = assay: Anticancer activity against human MDA-MB-453 cells assessed as cell growth inhibition measured after 72 hrs by DAPI staining based analysis; assay type: functional
[9] = Anticancer activity against human UM-SCC-12 cells assessed as cell growth inhibition measured after 72 hrs by DAPI staining based analysis; assay type: functional
CESS = assay: Anticancer activity against human CESS cells assessed as cell doubling measured for 72 hrs by DAPI staining based analysis; assay type: functional
[10] = Anticancer activity against human KHOS-240S cells assessed as cell doubling measured for 72 hrs by DAPI staining based analysis; assay type: functional
HCT-116 = assay: Anticancer activity against human HCT-116 cells assessed as cell doubling measured for 72 hrs by DAPI staining based analysis; assay type: functional
647-V = assay: Anticancer activity against human 647-V cells assessed as cell growth inhibition measured after 72 hrs by DAPI staining based analysis; assay type: functional; procedure, shortened: as §1
SNU-449 = assay: Anticancer activity against human SNU-449 cells assessed as cell doubling measured for 72 hrs by DAPI staining based analysis; assay type: functional
OVCAR-5 [11] = assay: Anticancer activity against human OVCAR-5 cells assessed as cell doubling measured for 72 hrs by DAPI staining based analysis; assay type: functional
SW-403 = assay: Anticancer activity against human SW403 cells assessed as cell growth inhibition measured after 72 hrs by DAPI staining based analysis; assay type: functional
SW837 = assay: Anticancer activity against human SW837 cells assessed as cell doubling measured for 72 hrs by DAPI staining based analysis; assay type: functional

Chain of Centromere protein E (A0A8P0P634 whole entry): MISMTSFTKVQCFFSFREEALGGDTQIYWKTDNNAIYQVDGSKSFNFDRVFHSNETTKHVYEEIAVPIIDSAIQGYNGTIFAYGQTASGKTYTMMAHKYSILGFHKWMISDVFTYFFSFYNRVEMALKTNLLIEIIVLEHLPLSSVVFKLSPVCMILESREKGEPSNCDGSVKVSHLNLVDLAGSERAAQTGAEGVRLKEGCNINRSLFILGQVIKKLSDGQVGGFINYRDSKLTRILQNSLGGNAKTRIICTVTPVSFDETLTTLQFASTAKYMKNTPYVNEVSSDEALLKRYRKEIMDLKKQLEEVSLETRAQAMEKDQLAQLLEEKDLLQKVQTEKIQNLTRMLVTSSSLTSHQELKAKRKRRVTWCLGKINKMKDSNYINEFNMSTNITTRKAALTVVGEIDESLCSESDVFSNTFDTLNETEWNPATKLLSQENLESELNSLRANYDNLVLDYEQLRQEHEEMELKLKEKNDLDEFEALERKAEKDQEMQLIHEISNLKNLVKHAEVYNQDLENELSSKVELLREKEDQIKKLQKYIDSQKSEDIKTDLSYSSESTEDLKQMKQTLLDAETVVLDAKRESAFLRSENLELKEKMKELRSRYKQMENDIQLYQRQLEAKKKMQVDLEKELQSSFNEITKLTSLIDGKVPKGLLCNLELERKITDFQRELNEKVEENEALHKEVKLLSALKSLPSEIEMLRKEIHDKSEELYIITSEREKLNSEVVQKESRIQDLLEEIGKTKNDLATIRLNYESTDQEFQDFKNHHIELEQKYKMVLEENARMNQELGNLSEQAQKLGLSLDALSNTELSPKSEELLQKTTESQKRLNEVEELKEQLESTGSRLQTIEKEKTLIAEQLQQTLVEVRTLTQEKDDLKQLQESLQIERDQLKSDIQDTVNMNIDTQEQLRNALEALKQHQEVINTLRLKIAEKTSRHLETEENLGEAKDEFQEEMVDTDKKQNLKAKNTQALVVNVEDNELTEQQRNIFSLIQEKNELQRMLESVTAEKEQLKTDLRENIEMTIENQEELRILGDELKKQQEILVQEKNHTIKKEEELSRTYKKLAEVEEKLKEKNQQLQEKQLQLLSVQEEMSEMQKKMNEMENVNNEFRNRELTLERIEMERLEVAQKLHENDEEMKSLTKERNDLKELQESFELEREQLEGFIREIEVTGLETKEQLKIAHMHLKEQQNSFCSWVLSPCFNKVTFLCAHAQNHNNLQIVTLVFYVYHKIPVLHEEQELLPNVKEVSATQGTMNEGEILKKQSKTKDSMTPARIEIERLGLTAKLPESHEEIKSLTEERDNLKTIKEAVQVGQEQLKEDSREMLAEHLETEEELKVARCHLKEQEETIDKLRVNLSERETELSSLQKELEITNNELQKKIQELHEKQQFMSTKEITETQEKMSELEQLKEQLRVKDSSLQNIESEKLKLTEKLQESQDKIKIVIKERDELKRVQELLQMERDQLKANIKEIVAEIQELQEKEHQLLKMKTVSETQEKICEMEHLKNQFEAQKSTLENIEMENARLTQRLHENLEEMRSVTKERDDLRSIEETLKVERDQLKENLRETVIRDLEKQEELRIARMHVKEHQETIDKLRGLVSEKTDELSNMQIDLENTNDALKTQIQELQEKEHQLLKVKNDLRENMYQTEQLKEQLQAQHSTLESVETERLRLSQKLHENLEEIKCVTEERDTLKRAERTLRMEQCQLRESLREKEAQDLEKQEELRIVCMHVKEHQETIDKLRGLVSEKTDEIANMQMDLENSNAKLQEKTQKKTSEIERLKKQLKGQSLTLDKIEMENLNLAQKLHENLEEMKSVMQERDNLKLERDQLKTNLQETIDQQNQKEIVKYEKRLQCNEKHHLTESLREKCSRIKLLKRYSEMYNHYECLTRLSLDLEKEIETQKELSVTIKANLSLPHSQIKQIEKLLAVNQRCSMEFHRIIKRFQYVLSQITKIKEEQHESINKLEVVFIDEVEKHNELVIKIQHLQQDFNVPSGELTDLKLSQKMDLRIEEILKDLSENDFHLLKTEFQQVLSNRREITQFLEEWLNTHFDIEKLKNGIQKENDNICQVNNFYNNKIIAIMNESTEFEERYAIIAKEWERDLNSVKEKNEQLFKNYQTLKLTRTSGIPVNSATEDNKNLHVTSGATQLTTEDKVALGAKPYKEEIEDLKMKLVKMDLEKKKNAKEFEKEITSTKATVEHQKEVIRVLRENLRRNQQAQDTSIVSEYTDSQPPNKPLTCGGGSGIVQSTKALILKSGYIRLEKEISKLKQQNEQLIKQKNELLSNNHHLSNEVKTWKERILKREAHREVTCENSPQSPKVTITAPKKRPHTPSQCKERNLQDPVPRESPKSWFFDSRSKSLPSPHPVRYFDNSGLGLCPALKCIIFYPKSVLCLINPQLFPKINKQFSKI

What does the source list for `CC(C)Oc1ccc(C(=O)N[C@H](CNC(=O)CN(C)C)Cc2ccc(-c3cn4cccc([C@H](C)O)c4n3)cc2)cc1Cl` [GSK-923295A]?
GI50 (HCT-15): 151 nM; Time (HT-29 [1]): 2.7 days; Activity [2]: 3.39; Activity (C-33-A): 3.13; GI50 (SW 962 [3]): 21 nM; GI50 (HEC-1-A): 50 nM; Activity (HT-29 [4]): 39%; Activity (786-0): 2.59; Activity (A101D): 1.36; GI50 (SJRH30): 26 nM; Activity (SNU-387): 1.21; GI50 (A673): 23 nM; GI50 (BE(2)-C): 93 nM; GI50 (NCI-H157): 37 nM; GI50 (HCC70): 24 nM; GI50 (SK-OV-3): 26 nM; Activity (SF-268): 2.13; GI50 (SW1783): 34 nM; GI50 (T47D): 29 nM; Activity [5]: Non-Toxic; GI50 (SCC-25): 23 nM; Ki (Centromere protein E): 1.6 nM; GI50 (WiDr): 18 nM; GI50 (Malme-3M): 51 nM; Activity (SCC-15): 2.38; Activity (MX1): 5%; Activity (SW 962 [6]): 2.46; GI50 (OVCAR-5 [7]): 34 nM; Time (NCI-H1299): 16.8 days; Activity (SW48): 2.44; Activity [8]: 2.47; GI50 (SN12C): 29 nM; Activity (MOLT-16): 4.23; Activity (HEC-1B cell line): 2.04; GI50 (MDA-MB-453): 27 nM; GI50 [9]: 33 nM; Activity (CESS): 1.39; Activity [10]: 2.44; Activity (HCT-116): 4.11; GI50 (647-V): 72 nM; Activity (SNU-449): 2.33; Activity (OVCAR-5 [11]): 2.84; GI50 (SW-403): 24 nM; Activity (SW837): 1.74
